pIC50: −log10 of the molar value. Active and inactive are the calls of the source. No cut-off for these calls is given here.
test system: HL-60; experiment: Cytotoxicity against human HL60 cells after 48 hrs by MTT assay; type: functional, cell-based; settings: HL-60, 48 h
Summary of the method: (§1)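 Cells seeded at 5000 per well, left overnight, then exposed to compound at 0–50 μM for 48 h. MTT (20 μL of 2.5 mg mL−1) added for a further 4 h at 37 °C, formazan dissolved in DMSO, absorbance read at 570 nm. Quadruplicate wells, N > 2 determinations, mean IC50 taken as the concentration reducing cell number to 50%.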

SMILES	pIC50
O=C(O)CN1C(=O)/C(=C/c2nc3ccc(F)cc3n2Cc2ccccc2F)SC1=S	5.28
COc1ccc2c(c1)nc(/C=C1\SC(=S)N(CC(=O)O)C1=O)n2Cc1ccc(C)cc1	6.11
COc1cc([C@@H]2c3cc4c(cc3[C@@H](O[C@@H]3O[C@@H]5CO[C@@H](C)O[C@H]5[C@H](O)[C@H]3O)[C@H]3COC(=O)[C@H]23)OCO4)cc(OC)c1O [ETOPOSIDE]	6.24

test system: HeLa; experiment: Cytotoxicity against human HeLa cells after 48 hrs by MTT assay; type: functional, cell-based; settings: not given; summary of the method: as §1

SMILES	pIC50
O=C(O)CN1C(=O)/C(=C/c2nc3ccc(F)cc3n2Cc2ccccc2F)SC1=S	< 4.30
COc1ccc2c(c1)nc(/C=C1\SC(=S)N(CC(=O)O)C1=O)n2Cc1ccc(C)cc1	5.74
COc1cc([C@@H]2c3cc4c(cc3[C@@H](O[C@@H]3O[C@@H]5CO[C@@H](C)O[C@H]5[C@H](O)[C@H]3O)[C@H]3COC(=O)[C@H]23)OCO4)cc(OC)c1O [ETOPOSIDE]	4.54

test system: MDA-MB-231; experiment: Cytotoxicity against human MDA-MB-231 cells after 48 hrs by MTT assay; type: functional, cell-based; settings: MDA-MB-231, 48 h; summary of the method: as §1

SMILES	pIC50
O=C(O)CN1C(=O)/C(=C/c2nc3ccc(F)cc3n2Cc2ccccc2F)SC1=S	< 4.30
COc1ccc2c(c1)nc(/C=C1\SC(=S)N(CC(=O)O)C1=O)n2Cc1ccc(C)cc1	5.91
COc1cc([C@@H]2c3cc4c(cc3[C@@H](O[C@@H]3O[C@@H]5CO[C@@H](C)O[C@H]5[C@H](O)[C@H]3O)[C@H]3COC(=O)[C@H]23)OCO4)cc(OC)c1O [ETOPOSIDE]	4.52

organism: Homo sapiens; experiment: Poison activity at human topoisomerase 2 assessed as transformation of supercoiled pBR322 DNA to linear pBR322 DNA at 100 uM after 6 mins by agarose gel electrophoresis; settings: not given

SMILES	Activity
COc1cc([C@@H]2c3cc4c(cc3[C@@H](O[C@@H]3O[C@@H]5CO[C@@H](C)O[C@H]5[C@H](O)[C@H]3O)[C@H]3COC(=O)[C@H]23)OCO4)cc(OC)c1O [ETOPOSIDE]	Active

test system: A549; experiment: Cytotoxicity against human A549 cells after 48 hrs by MTT assay; type: functional, cell-based; settings: A549, 48 h; summary of the method: as §1

SMILES	pIC50
O=C(O)CN1C(=O)/C(=C/c2nc3ccc(F)cc3n2Cc2ccccc2F)SC1=S	< 4.30
COc1ccc2c(c1)nc(/C=C1\SC(=S)N(CC(=O)O)C1=O)n2Cc1ccc(C)cc1	5.25
COc1cc([C@@H]2c3cc4c(cc3[C@@H](O[C@@H]3O[C@@H]5CO[C@@H](C)O[C@H]5[C@H](O)[C@H]3O)[C@H]3COC(=O)[C@H]23)OCO4)cc(OC)c1O [ETOPOSIDE]	5.61

test system: PC-3; experiment: Cytotoxicity against human PC3 cells after 48 hrs by MTT assay; type: functional, cell-based; settings: PC-3, 48 h; summary of the method: as §1

SMILES	pIC50
O=C(O)CN1C(=O)/C(=C/c2nc3ccc(F)cc3n2Cc2ccccc2F)SC1=S	< 4.30
COc1ccc2c(c1)nc(/C=C1\SC(=S)N(CC(=O)O)C1=O)n2Cc1ccc(C)cc1	5.44
COc1cc([C@@H]2c3cc4c(cc3[C@@H](O[C@@H]3O[C@@H]5CO[C@@H](C)O[C@H]5[C@H](O)[C@H]3O)[C@H]3COC(=O)[C@H]23)OCO4)cc(OC)c1O [ETOPOSIDE]	4.88

target: T1, DNA topoisomerase 1 (Homo sapiens) (UniProt P11387); experiment: Inhibition of topoisomerase 1 (unknown origin)-mediated pBR322 DNA relaxation at 50 uM after 30 mins by agarose gel electrophoresis; settings: not given
T1 sequence (whole entry): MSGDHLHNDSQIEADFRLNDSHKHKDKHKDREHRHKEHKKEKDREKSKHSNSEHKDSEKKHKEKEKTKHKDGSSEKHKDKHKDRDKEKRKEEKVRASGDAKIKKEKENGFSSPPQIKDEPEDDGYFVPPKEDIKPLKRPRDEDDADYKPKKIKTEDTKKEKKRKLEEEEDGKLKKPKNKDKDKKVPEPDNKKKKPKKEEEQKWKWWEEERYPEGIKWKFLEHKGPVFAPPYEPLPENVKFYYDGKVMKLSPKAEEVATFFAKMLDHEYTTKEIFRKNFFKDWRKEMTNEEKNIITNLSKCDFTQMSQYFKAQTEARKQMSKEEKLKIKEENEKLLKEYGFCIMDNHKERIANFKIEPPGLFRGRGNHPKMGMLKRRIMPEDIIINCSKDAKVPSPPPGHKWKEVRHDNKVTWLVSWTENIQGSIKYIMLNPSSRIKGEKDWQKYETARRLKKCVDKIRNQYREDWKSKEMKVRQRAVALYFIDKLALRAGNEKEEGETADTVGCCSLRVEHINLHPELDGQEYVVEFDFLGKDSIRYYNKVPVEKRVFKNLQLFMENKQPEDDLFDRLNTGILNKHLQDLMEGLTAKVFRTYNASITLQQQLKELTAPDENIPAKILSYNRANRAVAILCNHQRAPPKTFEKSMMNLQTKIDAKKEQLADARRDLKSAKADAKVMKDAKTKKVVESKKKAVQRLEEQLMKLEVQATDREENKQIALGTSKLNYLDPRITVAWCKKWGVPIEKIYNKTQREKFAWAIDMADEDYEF
Summary of the method: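 Topo I relaxation of pBR322 with compound at 30 min, 37 °C, camptothecin positive control. Stopped with SDS/bromophenol blue/glycerol dye, run on 1% agarose in TAE for 1.5 h, Ged Red stained, UV visualized.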

inhibition	SMILES
inactive	O=C(O)CN1C(=O)/C(=C/c2nc3ccc(F)cc3n2Cc2ccccc2F)SC1=S
inactive	COc1ccc2c(c1)nc(/C=C1\SC(=S)N(CC(=O)O)C1=O)n2Cc1ccc(C)cc1

organism: Homo sapiens; experiment: Inhibition of human topoisomerase 2-mediated pBR322 DNA relaxation at 20 uM after 30 mins by agarose gel electrophoresis; settings: not given

inhibition	SMILES
Active	O=C(O)CN1C(=O)/C(=C/c2nc3ccc(F)cc3n2Cc2ccccc2F)SC1=S
Active	COc1ccc2c(c1)nc(/C=C1\SC(=S)N(CC(=O)O)C1=O)n2Cc1ccc(C)cc1

SMILES	inhibition
COc1cc([C@@H]2c3cc4c(cc3[C@@H](O[C@@H]3O[C@@H]5CO[C@@H](C)O[C@H]5[C@H](O)[C@H]3O)[C@H]3COC(=O)[C@H]23)OCO4)cc(OC)c1O [ETOPOSIDE]	Active

organism: Homo sapiens; experiment: Inhibition of human topoisomerase 2-mediated pBR322 DNA relaxation at 100 uM after 30 mins by agarose gel electrophoresis; settings: not given

SMILES	inhibition
COc1cc([C@@H]2c3cc4c(cc3[C@@H](O[C@@H]3O[C@@H]5CO[C@@H](C)O[C@H]5[C@H](O)[C@H]3O)[C@H]3COC(=O)[C@H]23)OCO4)cc(OC)c1O [ETOPOSIDE]	Active

organism: Homo sapiens; experiment: Inhibition of human topoisomerase 2-mediated pBR322 DNA relaxation at 50 uM after 30 mins by agarose gel electrophoresis; settings: not given
Summary of the method: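 Relaxation of 200 ng supercoiled pBR322 by 1 U Topo II (TopoGEN) in 20 μL buffer: 50 mM Tris-HCl pH 8.0, 150 mM NaCl, 10 mM MgCl2, 2 mM ATP, 0.5 mM DTT, 30 μg/mL BSA. Incubated 30 min at 37 °C, stopped with sarcosyl/glycerol dye. Products run on 1% agarose in TAE (1.5 h, 75 V), Ged Red stained, UV imaged; etoposide positive control.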

inhibition	SMILES
Active	O=C(O)CN1C(=O)/C(=C/c2nc3ccc(F)cc3n2Cc2ccccc2F)SC1=S
Active	COc1ccc2c(c1)nc(/C=C1\SC(=S)N(CC(=O)O)C1=O)n2Cc1ccc(C)cc1

organism: Homo sapiens; experiment: Inhibition of human topoisomerase 2-mediated pBR322 DNA relaxation at 10 uM after 30 mins by agarose gel electrophoresis; settings: not given

inhibition	SMILES
Active	O=C(O)CN1C(=O)/C(=C/c2nc3ccc(F)cc3n2Cc2ccccc2F)SC1=S
Active	COc1ccc2c(c1)nc(/C=C1\SC(=S)N(CC(=O)O)C1=O)n2Cc1ccc(C)cc1

test system: Raji; experiment: Cytotoxicity against human Raji cells after 48 hrs by MTT assay; type: functional, cell-based; settings: not given; summary of the method: as §1

SMILES	pIC50
O=C(O)CN1C(=O)/C(=C/c2nc3ccc(F)cc3n2Cc2ccccc2F)SC1=S	4.65
COc1ccc2c(c1)nc(/C=C1\SC(=S)N(CC(=O)O)C1=O)n2Cc1ccc(C)cc1	5.75
COc1cc([C@@H]2c3cc4c(cc3[C@@H](O[C@@H]3O[C@@H]5CO[C@@H](C)O[C@H]5[C@H](O)[C@H]3O)[C@H]3COC(=O)[C@H]23)OCO4)cc(OC)c1O [ETOPOSIDE]	5.92

Source: ChEMBL document CHEMBL4257549, “Design, synthesis and biological evaluation of benzimidazole-rhodanine conjugates as potent topoisomerase II inhibitors” (Medchemcomm, 2018)
